We go through two compounds from ChEMBL document CHEMBL2440065, “Identification of a novel benzoxazolone derivative as a selective, orally active 18 kDa translocator protein (TSPO) ligand” (J Med Chem, 2013).

For series [1], the system named is Mus musculus. Nature of the series: Neurotoxicity in ddY mouse assessed as elongation of hexobarbital-induced sleep at 0.3 to 3 mg/kg, po after 1 hr. The class given is toxicity, organism-based. The arrangement: dose 0.3-3 mg/kg, route oral. As to conditions: in vivo.
Series [2] has as its system Mus musculus. Nature of the series: Neurotoxicity in ddY mouse assessed as reduction in locomotor activity at 3 to 30 mg/kg, po after 1 hr. The class given is toxicity, organism-based. Set-up: dose 3-30 mg/kg, route oral. As to conditions: in vivo.
For series [3], the system named is Rattus norvegicus. Nature of the series: Neurotoxicity in Wistar rat assessed as memory impairment at 1 to 30 mg/kg, po after 1 hr by passive avoidance test. The class given is toxicity, organism-based. Set-up: dose 1-30 mg/kg, route oral. As to conditions: in vivo.
Series [4] concerns Mus musculus. Nature of the series: Neurotoxicity in ddY mouse assessed as motor impairment at 3 to 30 mg/kg, po after 1 hr by horizontal rotarod test. The class given is toxicity, organism-based. Set-up: dose 3-30 mg/kg, route oral. As to conditions: in vivo. On the technique in general: The rotarod test checks motor coordination on a turning rod.
In series [5] the test system is Mus musculus. Nature of the series: Neurotoxicity in ddY mouse assessed as motor impairment at 10 to 100 mg/kg, po after 1 hr by horizontal rotarod test. The class given is toxicity, organism-based. Set-up: dose 10-100 mg/kg, route oral. As to conditions: in vivo.
Series [6] in a line: Ratio of drug level in brain to blood in rat at 10 mg/kg, po. The class given is ADME, organism-based. Set-up: dose 10 mg/kg, route oral. Summed up: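 Rats dosed orally at 10 mg/kg (HCl salt); brain and blood drug concentrations measured and expressed as brain/blood ratio.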
Series [7] has as its system Mus musculus. Nature of the series: Neurotoxicity in ddY mouse assessed as elongation of hexobarbital-induced sleep at 300 mg/kg, po after 1 hr relative to diazepam. The class given is toxicity, organism-based. The arrangement: dose 300 mg/kg, route oral. As to conditions: in vivo.
Series [8] concerns Mus musculus. Nature of the series: Neurotoxicity in ddY mouse assessed as reduction in locomotor activity at 10 to 100 mg/kg, po after 1 hr. As to conditions: in vivo. The arrangement: dose 10-100 mg/kg, route oral. The class given is toxicity, organism-based.
For series [9], the system named is Rattus norvegicus. Nature of the series: Neurotoxicity in Wistar rat assessed as memory impairment at 3 to 30 mg/kg, po after 1 hr by passive avoidance test. As to conditions: in vivo. The arrangement: dose 3-30 mg/kg, route oral. The class given is toxicity, organism-based.

A word on the Kp: it is the ratio of the level in a tissue or fluid to that in plasma or blood.

Each structure is given as a SMILES string.

Take `CN1C(=O)CN=C(c2ccccc2)c2cc(Cl)ccc21` [DIAZEPAM]: the Activity entry in the series with Mus musculus [1], with Mus musculus [2], in the series with Rattus norvegicus [3] and in the series with Mus musculus [4] was “Toxic” each time.

Regarding `CN(C(=O)Cn1c(=O)oc2ccc(-c3cccnc3)cc21)c1ccc(C(F)(F)F)cc1.Cl`, the Activity entry with Mus musculus [5], in the series on Mus musculus [7], in the series on Mus musculus [8] and with Rattus norvegicus [9] was “Non-toxic” in each case. The Kp in [6] turned out to be 1.2.
